The IC50 is the midpoint of a concentration-inhibition curve. Low readings indicate inhibition by little substance, high ones a need for much substance.

We go through 19 compounds from ChEMBL document CHEMBL2384939, “Synthesis of pyrazolo[1,5-a]pyrimidine linked aminobenzothiazole conjugates as potential anticancer agents” (Bioorg Med Chem Lett, 2013).

The subject of assay [1] is HeLa. Put plainly: Cytotoxicity against human HeLa cells after 48 hrs by MTT assay. The assay is classed as functional, cell-based. The essentials:
(§1)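 MTT assay: […] were plated in DMEM with 10% FBS and incubated for 24 h at 37 °C under CO2. Compounds diluted in culture medium were added alongside a vehicle control for 48 h. MTT (10 µl of a 5 mg/ml stock) was added for a further 4 h. The supernatant was then removed, the formazan dissolved in DMSO, and absorbance read at 540 nm. IC50 was derived.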

Assay [2] concerns MCF7. Kind of assay: Cytotoxicity against human MCF7 cells after 48 hrs by MTT assay. In kind it is functional, cell-based. Particulars: MCF7, 48 h. The gist of the method:
as §1
In general terms: Formazan colour is commonly taken as a measure of viable cells.

For assay [3], the system named is DU-145. Kind of assay: Cytotoxicity against human DU145 cells after 48 hrs by MTT assay. In kind it is functional, cell-based. The following applies: DU-145, 48 h. The gist of the method:
as §1

The test system of assay [4] is ACHN. Put plainly: Cytotoxicity against human ACHN cells after 48 hrs by MTT assay. The assay is classed as functional, cell-based. The gist of the method: as §1
Assay [5] relates to A549. Kind of assay: Cytotoxicity against human A549 cells after 48 hrs by MTT assay. The assay is classed as functional, cell-based. The following applies: A549, 48 h. The essentials: as §1
For assay [6], the system named is A549. Kind of assay: Induction of apoptosis in human A549 cells assessed as DNA fragmentation at 2 uM after 48 hrs by agarose gel electrophoresis. In kind it is functional, cell-based. The gist of the method:
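A549 cells (1×10^6) seeded in six-well plates for 24 h, then exposed to 2 µM compound or roscovitine for 48 h and pelleted. Lysate treated with SDS and RNase-A (2 h, 56 °C), then proteinase K (2 h, 37 °C). DNA precipitated with ammonium acetate/cold ethanol, dissolved in TE, and laddering resolved on 2% agarose gel against a 50 bp marker.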

Assay [7] deals with A549. Put plainly: Induction of apoptosis in human A549 cells assessed as activation of caspase-3 at 2 uM after 48 hrs by ELISA relative to control. The assay is classed as functional. The gist of the method:
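A549 lung cancer cells exposed to 1 and 2 µM compound for 48 h, with roscovitine as positive control. Pellets lysed for 15 min, and supernatant caspase-3 activity read by a commercial colorimetric kit relative to untreated control. Values are mean ± SD of two experiments run in triplicate.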
(In general: ELISA stands for enzyme-linked immunosorbent assay.)

The subject of assay [8] is A549. Kind of assay: Cell cycle arrest at human A549 cells assessed as accumulation at G2/M phase at 2 uM after 48 hrs by propidium iodide-staining-based FACS flow cytometric analysis (reference value: 13.17%). In kind it is functional.
For assay [9], the system named is A549. Put plainly: Cell cycle arrest at human A549 cells assessed as accumulation at S phase at 2 uM after 48 hrs by propidium iodide-staining-based FACS flow cytometric analysis (reference value: 4.48%). In kind it is functional.
In assay [10] the test system is A549. Put plainly: Cell cycle arrest at human A549 cells assessed as accumulation at sub G1 phase at 2 uM after 48 hrs by propidium iodide-staining-based FACS flow cytometric analysis (reference value: 1.02%). In kind it is functional.
Assay [11] concerns A549. Put plainly: Cell cycle arrest at human A549 cells assessed as accumulation at G0/G1 phase at 2 uM after 48 hrs by propidium iodide-staining-based FACS flow cytometric analysis (reference value: 81.33%). In kind it is functional. (In general: Flow cytometry measures light scatter and fluorescence of single cells or particles in a stream.)

Active and inactive are the calls of the source. The calls are words filed in the database; no cut-off is given here.

On to `COc1ccc(-c2cc(C(=O)Nc3nc4ccc(F)cc4s3)nc3cc(-c4ccccc4)nn23)cc1OC`, for which the IC50 in assay [1] was 8.31 µM; in assay [2], 22.4 µM; in assay [3], 18.6 µM; in [4], 8.12 µM; in assay [5] it was 6.91 µM.

Consider `COc1ccc(-c2cc(C(=O)Nc3nc4ccc(Cl)cc4s3)nc3cc(-c4ccccc4)nn23)cc1OC`, for which the IC50 is 9.12 µM in [1]; 6.91 µM in assay [2]; 9.33 µM in [3]; 7.76 µM in assay [4]; 6.16 µM in assay [5].

Regarding `COc1ccc(-c2cc(C(=O)Nc3nc4ccccc4s3)nc3cc(-c4ccccc4)nn23)cc1`, the IC50 in assay [1] was 4.67 µM; in assay [2], 2.23 µM; in assay [3] it was 2.95 µM; in [4], 1.69 µM; in assay [5], 1.54 µM.

Take `COc1ccc(-c2cc(C(=O)Nc3nc4cc(C)c(C)cc4s3)nc3cc(-c4ccccc4)nn23)cc1`: the IC50 came to 14.1 µM in assay [1]; 19.7 µM in assay [2]; 12.3 µM in assay [3]; 22.4 µM in assay [4]; 13.2 µM in assay [5].

As for `COc1ccc(-c2cc(C(=O)Nc3nc4ccc(Cl)cc4s3)nc3cc(-c4ccccc4)nn23)cc1`, the half-inhibitory concentration (IC50) in assay [1] was found to be 5.88 µM; in [2], 4.89 µM; in assay [3], 5.88 µM; in assay [4], 7.24 µM; in assay [5], 3.09 µM.

Take `O=C(Nc1nc2ccc(F)cc2s1)c1cc(-c2ccc(F)cc2)n2nc(-c3ccccc3)cc2n1`: the IC50 was 29.5 µM in [1]; 22.9 µM in assay [2]; 22.9 µM in [3]; 35.5 µM in [4]; 14.8 µM in assay [5].

In the case of `COc1ccc(-c2cc(C(=O)Nc3nc4ccc(OC)cc4s3)nc3cc(-c4ccccc4)nn23)cc1`, the IC50 in assay [1] worked out at 24.5 µM; in assay [2], 19.1 µM; in assay [3] it was 7.58 µM; in assay [4], 38.3 µM; in assay [5], 17.4 µM.

For `COc1ccc2nc(NC(=O)c3cc(-c4ccc(OC)c(OC)c4)n4nc(-c5ccccc5)cc4n3)sc2c1`, the IC50 in [1] is 11 µM; in [2], 18.7 µM; in assay [3] it was 14 µM; in [4], 13.3 µM; in assay [5], 15.8 µM.

Turning to `COc1ccc2nc(NC(=O)c3cc(-c4ccc(F)cc4)n4nc(-c5ccccc5)cc4n3)sc2c1`, the IC50 worked out at 17.3 µM in assay [1]; 24.5 µM in [2]; 15.4 µM in assay [3]; 26.3 µM in assay [4]; 24 µM in [5].

For `COc1ccc2nc(NC(=O)c3cc(-c4cc(OC)c(OC)c(OC)c4)n4nc(-c5ccccc5)cc4n3)sc2c1`, the IC50 stood at 8.7 µM in [1]; 2.95 µM in assay [2]; 3.98 µM in assay [3]; 5.24 µM in assay [4]; 2.81 µM in [5].

As for `CC[C@H](CO)Nc1nc(NCc2ccccc2)c2ncn(C(C)C)c2n1` [SELICICLIB], in [6], the outcome was Active. Moreover, the “fold change (FC)” value in assay [7] is listed as 4. Besides, the Activity in [8] turned out to be 40.69%; in [9], 5.26%; in assay [10], 7.3%; in [11] it was 46.75%. Besides, the IC50 is 1.81 µM in assay [1]; 3.98 µM in [2]; 1.9 µM in assay [3]; 2.88 µM in [4]; 2.18 µM in [5].

For the compound `COc1cc(-c2cc(C(=O)Nc3nc4cc(C)c(C)cc4s3)nc3cc(-c4ccccc4)nn23)cc(OC)c1OC`, the IC50 came out at 8.91 µM in [1]; 2.29 µM in assay [2]; 3.71 µM in [3]; 3.8 µM in [4]; 2.34 µM in assay [5].

With `COc1cc(-c2cc(C(=O)Nc3nc4ccc(Cl)cc4s3)nc3cc(-c4ccccc4)nn23)cc(OC)c1OC`, the IC50 came out at 22.4 µM in assay [1]; 30.2 µM in assay [2]; 38.9 µM in assay [3]; 41.7 µM in [4]; 18.2 µM in [5].

For `COc1ccc(-c2cc(C(=O)Nc3nc4ccc(F)cc4s3)nc3cc(-c4ccccc4)nn23)cc1`, the IC50 was 41.7 µM in [1]; 35.5 µM in [2]; 31.4 µM in assay [3]; 39.3 µM in assay [4]; 11.7 µM in assay [5].

On to `COc1ccc(-c2cc(C(=O)Nc3nc4cc(C)c(C)cc4s3)nc3cc(-c4ccccc4)nn23)cc1OC`, for which the IC50 is 6.76 µM in assay [1]; 2.51 µM in assay [2]; 6.91 µM in assay [3]; 8.7 µM in assay [4]; 2.95 µM in assay [5].

With `COc1cc(-c2cc(C(=O)Nc3nc4ccc(F)cc4s3)nc3cc(-c4ccccc4)nn23)cc(OC)c1OC`, the IC50 in assay [1] is 25.1 µM; in assay [2] it was 27.5 µM; in [3], 25.7 µM; in assay [4], 32.4 µM; in [5], 22.4 µM.

For `COc1ccc(-c2cc(C(=O)Nc3nc4ccccc4s3)nc3cc(-c4ccccc4)nn23)cc1OC`, the IC50 came out at 8.91 µM in assay [1]; 14.7 µM in [2]; 19.1 µM in assay [3]; 7.94 µM in [4]; 5.49 µM in assay [5].

Take `O=C(Nc1nc2ccc(Cl)cc2s1)c1cc(-c2ccc(F)cc2)n2nc(-c3ccccc3)cc2n1`: the IC50 in assay [1] was 9.77 µM; in assay [2], 19.8 µM; in [3], 17.6 µM; in assay [4], 13.8 µM; in assay [5] it was 6.6 µM.

`Cc1cc2nc(NC(=O)c3cc(-c4ccc(F)cc4)n4nc(-c5ccccc5)cc4n3)sc2cc1C`: the IC50 in assay [1] is 18.2 µM; in [2], 17 µM; in [3], 12.9 µM; in [4], 33 µM; in [5], 12.6 µM.
